# Test results: ChEMBL document CHEMBL4330067, “Synthesis and mechanistic studies of diketo acids and their bioisosteres as potential antibacterial agents” (Eur J Med Chem, 2019)
# pKi: −log10 of the molar value. Active and inactive are the calls of the source. No cut-off for these calls is given here.
# What was measured:
# [1] = system: Mycobacterium tuberculosis; experiment: Inhibition of Mycobacterium tuberculosis methionine aminopeptidase 1C at 100 uM using Met-AMC as substrate relative to control
# In short: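 Purified MtMetAP1c (4 µM) in 50 mM Hepes pH 7.5 with 150 mM KCl and CoCl2 at three molar equivalents of enzyme. Substrate was L-Met-AMC at 50, 100 or 150 µM. Compounds came from 10 mM DMSO stocks. Percent inhibition was taken against the uninhibited control.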
# [2] = Inhibition of human methionine aminopeptidase 1B using Met-AMC as substrate by Dixon method
# In short: (§1)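 Purified MetAP at 4 µM in 50 mM HEPES with 150 mM KCl and CoCl2 at 3 molar equivalents of enzyme. pH 7.5 for SpMetAP1a and EfMetAP1a, pH 8.0 for HsMetAP1b. Substrate L-Met-AMC at 50, 100 and 150 µM. Compounds (10 mM DMSO stocks) tested over 1 to 120 µM for % inhibition; Ki by Dixon method.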
# [3] = system: Escherichia coli; experiment: Synergistic antibacterial activity against Escherichia coli MRC17 after 18 hrs in presence of ciprofloxacin by checkerboard method; assay type: functional; conditions: MRC17, 18 h
# In short: (§2)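 Checkerboard combination with ciprofloxacin in Mueller-Hinton broth: compound 1024 to 16 µg/mL crossed with ciprofloxacin 128 to 2 µg/mL. Inoculum 5×10⁵ CFU/mL suspension, 18 h at 37 °C. Fractional inhibitory concentration index derived from the combination.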
# [4] = system: Escherichia coli; experiment: Antibacterial activity against Escherichia coli MRC24 at 512 ug/mL after 24 hrs by broth dilution assay relative to control; assay type: functional
# In short: (§3)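 Multidrug-resistant E. coli isolates in Luria broth, test range 8 to 1024 µg/mL (ciprofloxacin 0.49 to 63.3 µg/mL). Inoculum 10 µL of a 1000-fold diluted 0.1 OD600 culture, incubated overnight at 37 °C. OD read at 600 nm. % inhibition = (a−b)/a×100, with media and compound-colour blanks subtracted.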
# [5] = system: Escherichia coli; experiment: Antibacterial activity against Escherichia coli MRAE26 after overnight incubation; assay type: functional; in short: as §3
# [6] = system: Escherichia coli; experiment: Synergistic antibacterial activity against Escherichia coli MRC17 assessed as fractional inhibitory concentration index after 18 hrs in presence of ciprofloxacin by checkerboard method; assay type: functional
# In short: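 Checkerboard combination against MDR E. coli. Test agent gradient 1024–16 µg/mL crossed with ciprofloxacin 128–2 µg/mL in Mueller-Hinton broth. Wells were inoculated with a 5 × 10⁵ CFU/mL suspension and incubated 18 h at 37 °C. Interaction was expressed as the fractional inhibitory concentration index (FICI).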
# [7] = system: Enterococcus faecalis; experiment: Antibacterial activity against Enterococcus faecalis MTCC 439 after 24 hrs by broth dilution assay; assay type: functional; conditions: MTCC 439, 24 h
# In short: (§4)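 Broth dilution per NCCLS in nutrient broth, serial dilutions 1000 to 7.8 µg/mL, DMSO below 4% final. Inoculum approx. 2.5×10⁶ cells/mL, 37 °C with shaking at 150 rpm for 24 h. MIC taken as the lowest concentration with no visible growth. Ciprofloxacin served as positive control.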
# [8] = system: Streptococcus pneumoniae; experiment: Inhibition of Streptococcus pneumoniae methionine aminopeptidase 1A at 100 uM using Met-AMC as substrate relative to control; in short: as §1
# [9] = system: Escherichia coli; experiment: Antibacterial activity against Escherichia coli MRA11 after overnight incubation; assay type: functional; in short: as §3
# [10] = system: Escherichia coli; experiment: Antibacterial activity against Escherichia coli MRC24 after overnight incubation; assay type: functional; in short: as §3
# [11] = system: Escherichia coli; experiment: Synergistic antibacterial activity against Escherichia coli MRAE33 assessed as ciprofloxacin MIC at 16 to 1024 ug/mL after 18 hrs by checkerboard method; assay type: functional; conditions: MRAE33, 18 h; in short: as §2
# [12] = species: Homo sapiens; experiment: Inhibition of human methionine aminopeptidase 1B at 100 uM using Met-AMC as substrate relative to control; in short: as §1
# [13] = system: Salmonella typhimurium; experiment: Antibacterial activity against Salmonella typhimurium MTCC 3224 after 24 hrs by broth dilution assay; assay type: functional, Salmonella enterica subsp. enterica serovar Typhimurium; conditions: Salmonella enterica, MTCC 3224, 24 h; in short: as §4
# [14] = system: Klebsiella pneumoniae; experiment: Antibacterial activity against Klebsiella pneumoniae ATCC 700603 after 24 hrs by broth dilution assay; assay type: functional; conditions: Klebsiella pneumoniae, 700603, 24 h; in short: as §4
# [15] = Inhibition of Mycobacterium tuberculosis methionine aminopeptidase 1C using Met-AMC as substrate by Dixon method
# [16] = system: Escherichia coli; experiment: Antibacterial activity against Escherichia coli MRC17 after overnight incubation; assay type: functional; in short: as §3
# [17] = system: Pseudomonas aeruginosa; experiment: Antibacterial activity against Pseudomonas aeruginosa MTCC 2453 after 24 hrs by broth dilution assay; assay type: functional; conditions: MTCC 2453, 24 h; in short: as §4
# [18] = system: CHO; experiment: Cytotoxicity against CHO cells at 300 ug/mL after 48 hrs by MTT assay; assay type: cell-based, Cricetulus griseus; conditions: chinese hamster
# In short: (§5)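 MTT assay: cells maintained in DMEM with 10% FBS and penicillin/streptomycin at 37 °C, 5% CO2. Seeded at approx. 2×10⁴ cells/well, 24 h before treatment, then exposed to 10 to 400 µg/mL for 48 h at 37 °C. MTT (5 mg/mL stock in PBS) added for 4 h, formazan dissolved in DMSO, A570 read. Triplicate wells; viability given relative to untreated cells.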
# [19] = system: Escherichia coli; experiment: Antibacterial activity against Escherichia coli MRC17 at 512 ug/mL after 24 hrs by broth dilution assay relative to control; assay type: functional; in short: as §3
# [20] = system: Escherichia coli; experiment: Antibacterial activity against Escherichia coli MROB11 after overnight incubation; assay type: functional; in short: as §3
# [21] = system: Escherichia coli; experiment: Synergistic antibacterial activity against Escherichia coli MRAE33 assessed as fractional inhibitory concentration index after 18 hrs in presence of ciprofloxacin by checkerboard method; assay type: functional; in short: as §2
# [22] = system: Escherichia coli; experiment: Antibacterial activity against Escherichia coli MRAE33 at 1024 ug/mL after 24 hrs by broth dilution assay relative to control; assay type: functional; in short: as §3
# [23] = system: CHO; experiment: Cytotoxicity against CHO cells at 50 ug/mL after 48 hrs by MTT assay; assay type: cell-based, Cricetulus griseus; conditions: chinese hamster; in short: as §5
# [24] = system: Escherichia coli; experiment: Antibacterial activity against Escherichia coli MRAE33 after overnight incubation; assay type: functional; in short: as §3
# [25] = Cytotoxicity against CHO cells assessed as cell viability at 100 ug/mL after 48 hrs by MTT assay relative to control; assay type: cell-based, Cricetulus griseus; conditions: chinese hamster, read-out: Activity; in short: as §5
# [26] = system: Escherichia coli; experiment: Antibacterial activity against Escherichia coli MROB11 at 512 ug/mL after 24 hrs by broth dilution assay relative to control; assay type: functional; in short: as §3
# [27] = system: Escherichia coli; experiment: Synergistic antibacterial activity against Escherichia coli MRC17 assessed as ciprofloxacin MIC at 16 to 1024 ug/mL after 18 hrs by checkerboard method; assay type: functional; conditions: MRC17, 18 h; in short: as §2
# [28] = system: Escherichia coli; experiment: Antibacterial activity against Escherichia coli MRAE44 at 1024 ug/mL after 24 hrs by broth dilution assay; assay type: functional, organism-based; in short: as §3
# [29] = system: Streptococcus pneumoniae; experiment: Antibacterial activity against Streptococcus pneumoniae MTCC 655 after 24 hrs by broth dilution assay; assay type: functional; conditions: MTCC 655, 24 h; in short: as §4
# [30] = Inhibition of Enterococcus faecalis methionine aminopeptidase 1A using Met-AMC as substrate by Dixon method; in short: as §1
# [31] = Inhibition of Streptococcus pneumoniae methionine aminopeptidase 1A using Met-AMC as substrate by Dixon method; in short: as §1
# [32] = system: Escherichia coli; experiment: Antibacterial activity against Escherichia coli MRAE44 after overnight incubation; assay type: functional; in short: as §3
# [33] = system: Escherichia coli; experiment: Antibacterial activity against Escherichia coli MRAE32 at 512 ug/mL after 24 hrs by broth dilution assay relative to control; assay type: functional; in short: as §3
# [34] = system: Escherichia coli; experiment: Antibacterial activity against Escherichia coli ATCC 25922 after 24 hrs by broth dilution assay; assay type: functional; conditions: ATCC 25922, 24 h; in short: as §4
# [35] = system: Enterococcus faecalis; experiment: Inhibition of Enterococcus faecalis methionine aminopeptidase 1A at 100 uM using Met-AMC as substrate relative to control; in short: as §1
# [36] = system: Escherichia coli; experiment: Synergistic antibacterial activity against Escherichia coli MRA11 after 18 hrs in presence of ciprofloxacin by checkerboard method; assay type: functional; conditions: MRA11, 18 h; in short: as §2
# [37] = system: Escherichia coli; experiment: Antibacterial activity against Escherichia coli MRA11 at 512 ug/mL after 24 hrs by broth dilution assay relative to control; assay type: functional; in short: as §3
# [38] = system: Escherichia coli; experiment: Antibacterial activity against Escherichia coli MRAE26 at 1024 ug/mL after 24 hrs by broth dilution assay relative to control; assay type: functional; in short: as §3
# [39] = system: Escherichia coli; experiment: Synergistic antibacterial activity against Escherichia coli MRA11 assessed as ciprofloxacin MIC at 16 to 1024 ug/mL after 18 hrs by checkerboard method; assay type: functional; conditions: MRA11, 18 h; in short: as §2
# [40] = system: Escherichia coli; experiment: Synergistic antibacterial activity against Escherichia coli MRA11 assessed as fractional inhibitory concentration index after 18 hrs in presence of ciprofloxacin by checkerboard method; assay type: functional; in short: as §2
# [41] = system: Escherichia coli; experiment: Synergistic antibacterial activity against Escherichia coli MRAE33 after 18 hrs in presence of ciprofloxacin by checkerboard method; assay type: functional; conditions: MRAE33, 18 h; in short: as §2
# [42] = system: Escherichia coli; experiment: Antibacterial activity against Escherichia coli MRAE32 after overnight incubation; assay type: functional; in short: as §3
smiles,measurement,setting,value
COC(=O)[C@@H](C)NC(=O)/C(O)=C/C(=O)c1oc2ccc(Br)cc2c1C,inhibition,[1],99.6%
same,pKi,[2],4.65
same,MIC,[3],1020 µg/mL
same,Activity,[4],76%
same,ICmax,[5],1024 µg/mL
same,fractional inhibitory concentration index (FICI),[6],1.5
same,MIC,[7],31.2 µg/mL
same,inhibition,[8],97.4%
same,ICmax,[9],512 µg/mL
same,MIC,"[9]; Escherichia coli, MRA11",1020 µg/mL
same,ICmax,[10],512 µg/mL
same,MIC,[11],2 µg/mL
same,inhibition,[12],89.1%
same,MIC,[13],500 µg/mL
same,MIC,[14],500 µg/mL
same,pKi,[15],4.75
same,ICmax,[16],512 µg/mL
same,MIC,"[16]; Escherichia coli, MRC17",1020 µg/mL
same,MIC,[17],125 µg/mL
same,Activity,[18],Toxic
same,Activity,[19],60%
same,ICmax,[20],512 µg/mL
same,fractional inhibitory concentration index (FICI),[21],1.0156
same,Activity,[22],50%
same,Activity,[23],Non-Toxic
same,ICmax,[24],512 µg/mL
same,MIC,"[24]; Escherichia coli, MRAE33",1020 µg/mL
same,"viability at 48 h, 100 ug/mL",[25],50%
same,Activity,[26],87%
same,MIC,[27],64 µg/mL
same,Activity,[28],Active
same,MIC,[29],62.5 µg/mL
same,pKi,[30],4.98
same,pKi,[31],5.06
same,ICmax,[32],1024 µg/mL
same,Activity,[33],88%
same,MIC,[34],62.5 µg/mL
same,inhibition,[35],93.9%
same,MIC,[36],1020 µg/mL
same,Activity,[37],65%
same,Activity,[38],54%
same,MIC,[39],128 µg/mL
same,fractional inhibitory concentration index (FICI),[40],2
same,MIC,[41],16 µg/mL
same,ICmax,[42],512 µg/mL
